Consider 16 compounds from ChEMBL document CHEMBL4177624, “Rationally designed hecogenin thiosemicarbazone analogs as novel MEK inhibitors for the control of breast malignancies” (Bioorg Med Chem, 2017).

Holding throughout (type): functional, cell-based
In one test the test system is SK-BR-3. Put plainly: Antiproliferative activity against human SKBR3 cells after 72 hrs by MTT assay. Conditions: SK-BR-3, 72 h. In a few lines: (§1)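 Six human breast carcinoma lines of differing molecular and phenotypic character were each exposed to a range of concentrations for 72 h. Proliferation was read by MTT. Results are given as mean percent viability, with IC₅₀ ± SEM calculated per cell line.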
A general note: Tetrazolium dyes change colour on reduction, which living cells bring about.

For the next test, the system named is MCF7. The test is described as follows: Antiproliferative activity against human MCF7 cells after 72 hrs by MTT assay. Conditions: MCF7, 72 h. Summed up:
as §1

A further test has as its system MDA-MB-468. Put plainly: Antiproliferative activity against human MDA-MB-468 cells after 72 hrs by MTT assay. Conditions: MDA-MB-468, 72 h. Summed up: as §1
In the next test the test system is MDA-MB-231. The test is described as follows: Antiproliferative activity against human MDA-MB-231 cells after 72 hrs by MTT assay. Conditions: MDA-MB-231, 72 h. In a few lines: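 MDA-MB-231 triple-negative breast cancer cells were exposed to a range of concentrations for 72 h. Proliferation was read by MTT. Results are given as mean percent viability versus concentration, with IC₅₀ ± SEM calculated from the curve.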

The next test relates to T47D. Put plainly: Antiproliferative activity against human T47D cells after 72 hrs by MTT assay. In a few lines:
as §1

The next test relates to BT-474. The test is described as follows: Antiproliferative activity against human BT474 cells after 72 hrs by MTT assay. Conditions: BT-474, 72 h. In a few lines:
as §1

With `Cc1cccc(C)c1NC(=S)N/N=C1\C[C@H]2[C@@H](CC[C@H]3C[C@@H](O)CC[C@@]32C)[C@@H]2C[C@@H]3O[C@]4(CC[C@@H](C)CO4)[C@@H](C)[C@@H]3[C@@]12C`, the half-inhibitory concentration (IC50) came out at 2.9 µM with SK-BR-3; 2.5 µM in the test with MCF7; 2.8 µM in the test with MDA-MB-468; 2.3 µM in the test on MDA-MB-231; 4.2 µM in the test on T47D; 3.2 µM in the test with BT-474.
With `C[C@@H]1CC[C@@]2(OC1)O[C@H]1C[C@H]3[C@@H]4CC[C@H]5C[C@@H](O)CC[C@]5(C)[C@H]4C/C(=N\NC(=O)Nc4cccc(C(F)(F)F)c4)[C@]3(C)[C@H]1[C@@H]2C`, the half-maximal inhibitory concentration (IC50) in the test on SK-BR-3 was 15.7 µM; in the test with MCF7, 13.8 µM; with MDA-MB-468 it was 15.3 µM; in the test with MDA-MB-231, 14 µM; in the test on T47D, 20.9 µM; in the test on BT-474, 19.2 µM.
Consider `C[C@@H]1CC[C@@]2(OC1)O[C@H]1C[C@H]3[C@@H]4CC[C@H]5C[C@@H](OC(=O)c6ccc(C#N)cc6)CC[C@]5(C)[C@H]4CC(=O)[C@]3(C)[C@H]1[C@@H]2C`, for which the IC50 was 34.7 µM with SK-BR-3; 33.2 µM in the test on MCF7; 32.6 µM with MDA-MB-468; 25.7 µM in the test with MDA-MB-231; > 40 µM with T47D; 35 µM in the test on BT-474.
Consider `CCc1ccccc1NC(=S)N/N=C1\C[C@H]2[C@@H](CC[C@H]3C[C@@H](O)CC[C@@]32C)[C@@H]2C[C@@H]3O[C@]4(CC[C@@H](C)CO4)[C@@H](C)[C@@H]3[C@@]12C`, for which the 50% inhibitory concentration (IC50) was 4.7 µM in the test on SK-BR-3; 5 µM in the test with MCF7; 5.8 µM with MDA-MB-468; 3.8 µM in the test on MDA-MB-231; 8.8 µM in the test with T47D; 8.3 µM in the test on BT-474.
As for `C[C@@H]1CC[C@@]2(OC1)O[C@H]1C[C@H]3[C@@H]4CC[C@H]5C[C@@H](O)CC[C@]5(C)[C@H]4C/C(=N\NC(=S)Nc4ccc(C(F)(F)F)cc4)[C@]3(C)[C@H]1[C@@H]2C`, the IC50 in the test with SK-BR-3 is 4 µM; with MCF7, 3.7 µM; with MDA-MB-468, 3.9 µM; in the test with MDA-MB-231, 3.2 µM; with T47D it was 3.8 µM; in the test on BT-474, 4.4 µM.
For `COc1ccccc1NC(=S)N/N=C1\C[C@H]2[C@@H](CC[C@H]3C[C@@H](O)CC[C@@]32C)[C@@H]2C[C@@H]3O[C@]4(CC[C@@H](C)CO4)[C@@H](C)[C@@H]3[C@@]12C`, the IC50 with SK-BR-3 was 7.5 µM; with MCF7, 7.1 µM; in the test on MDA-MB-468, 7.5 µM; with MDA-MB-231, 6.8 µM; in the test on T47D it was 10.2 µM; in the test with BT-474, 8.8 µM.
Regarding `C[C@@H]1CC[C@@]2(OC1)O[C@H]1C[C@H]3[C@@H]4CC[C@H]5C[C@@H](OC(=O)c6ccccc6)CC[C@]5(C)[C@H]4CC(=O)[C@]3(C)[C@H]1[C@@H]2C`, the half-inhibitory concentration (IC50) in the test on SK-BR-3 came out at 33.4 µM; with MCF7, 30.3 µM; in the test with MDA-MB-468 it was 34.2 µM; in the test on MDA-MB-231, 29.1 µM; in the test with T47D it was 37.8 µM; in the test with BT-474, 36.3 µM.
For the compound `C[C@@H]1CC[C@@]2(OC1)O[C@H]1C[C@H]3[C@@H]4CC[C@H]5C[C@@H](O)CC[C@]5(C)[C@H]4C/C(=N\NC(=S)Nc4ccc(Cl)cc4Cl)[C@]3(C)[C@H]1[C@@H]2C`, the IC50 in the test on SK-BR-3 was determined as 8.8 µM; with MCF7, 7.9 µM; in the test with MDA-MB-468, 8 µM; with MDA-MB-231, 7.5 µM; in the test on T47D, 9.5 µM; in the test with BT-474, 9 µM.
Consider `C[C@@H]1CC[C@@]2(OC1)O[C@H]1C[C@H]3[C@@H]4CC[C@H]5C[C@@H](OC(=O)c6cccc(C(F)(F)F)c6)CC[C@]5(C)[C@H]4CC(=O)[C@]3(C)[C@H]1[C@@H]2C`, for which the IC50 in the test with SK-BR-3, with MCF7, with MDA-MB-468, with MDA-MB-231, in the test on T47D and in the test with BT-474 was > 40 µM in each case.
As to `C[C@@H]1CC[C@@]2(OC1)O[C@H]1C[C@H]3[C@@H]4CC[C@H]5C[C@@H](O)CC[C@]5(C)[C@H]4C/C(=N\NC(=S)Nc4ccc(F)cc4)[C@]3(C)[C@H]1[C@@H]2C`, the IC50 in the test with SK-BR-3 was 4.5 µM; with MCF7, 4 µM; with MDA-MB-468, 4.2 µM; in the test on MDA-MB-231, 5 µM; in the test on T47D, 5.9 µM; in the test with BT-474, 6.3 µM.
For `Cc1ccc(NC(=S)N/N=C2\C[C@H]3[C@@H](CC[C@H]4C[C@@H](O)CC[C@@]43C)[C@@H]3C[C@@H]4O[C@]5(CC[C@@H](C)CO5)[C@@H](C)[C@@H]4[C@@]23C)cc1`, the IC50 in the test with SK-BR-3 was 3.8 µM; with MCF7, 3.7 µM; in the test with MDA-MB-468, 4 µM; in the test with MDA-MB-231, 3.1 µM; in the test on T47D it was 6.1 µM; with BT-474, 4.5 µM.
As for `C[C@@H]1CC[C@@]2(OC1)O[C@H]1C[C@H]3[C@@H]4CC[C@H]5C[C@@H](O)CC[C@]5(C)[C@H]4C/C(=N\NC(=S)Nc4ccc([N+](=O)[O-])cc4)[C@]3(C)[C@H]1[C@@H]2C`, the IC50 in the test with SK-BR-3 was 7.9 µM; in the test with MCF7 it was 7.5 µM; in the test with MDA-MB-468 it was 8 µM; in the test on MDA-MB-231 it was 7.3 µM; in the test on T47D it was 11.5 µM; with BT-474, 10.3 µM.
With `C[C@@H]1CC[C@@]2(OC1)O[C@H]1C[C@H]3[C@@H]4CC[C@H]5C[C@@H](O)CC[C@]5(C)[C@H]4C/C(=N\NC(=S)Nc4ccccc4C(F)(F)F)[C@]3(C)[C@H]1[C@@H]2C`, the IC50 came out at 2.1 µM in the test with SK-BR-3; 2.2 µM with MCF7; 2.7 µM in the test on MDA-MB-468; 2.1 µM in the test on MDA-MB-231; 2.4 µM in the test on T47D; 3.1 µM with BT-474.
For the compound `C[C@@H]1CC[C@@]2(OC1)O[C@H]1C[C@H]3[C@@H]4CC[C@H]5C[C@@H](OC(=O)c6ccccc6Cl)CC[C@]5(C)[C@H]4CC(=O)[C@]3(C)[C@H]1[C@@H]2C`, the half-inhibitory concentration (IC50) in the test on SK-BR-3, in the test on MCF7, in the test with MDA-MB-468, in the test with MDA-MB-231, in the test with T47D and with BT-474 was > 40 µM in each case.
For `C[C@@H]1CC[C@@]2(OC1)O[C@H]1C[C@H]3[C@@H]4CC[C@H]5C[C@@H](O)CC[C@]5(C)[C@H]4C/C(=N\NC(=S)Nc4ccc(Oc5ccccc5)cc4)[C@]3(C)[C@H]1[C@@H]2C`, the IC50 in the test on SK-BR-3 is 29 µM; with MCF7 it was 27 µM; in the test on MDA-MB-468 it was 30.8 µM; in the test with MDA-MB-231, 28.1 µM; in the test on T47D, > 40 µM; with BT-474, 31.2 µM.
In the case of `C[C@@H]1CC[C@@]2(OC1)O[C@H]1C[C@H]3[C@@H]4CC[C@H]5C[C@@H](O)CC[C@]5(C)[C@H]4C/C(=N\NC(=S)Nc4ccccc4Cl)[C@]3(C)[C@H]1[C@@H]2C`, the IC50 with SK-BR-3 amounted to 5.7 µM; in the test with MCF7, 5.9 µM; in the test with MDA-MB-468, 6.2 µM; in the test with MDA-MB-231, 5.5 µM; in the test on T47D, 7 µM; in the test with BT-474, 6.5 µM.

By IC50 is commonly meant the midpoint of a concentration-inhibition curve. A high value points to weaker potency in that assay.
